We go through four compounds from ChEMBL document CHEMBL1121504, “Aporphines. 31. Synthesis and antitumor activity of aporphine nitrogen mustards” (1980).

The subject of assay [1] is P388. Briefly: (§1) Antitumor activity against intraperitoneally implanted P388 lymphocytic leukemia (P388) system at dose 50 mg/kg. In kind it is functional, Mus musculus. The note with it: route intraperitoneal. An outline of the steps: (§2)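 P388 lymphocytic leukemia inoculated intraperitoneally and run under standard NCI screening protocols. Each compound was tested at several graded doses in mg/kg. Activity was read out as T/C for each dose, with confirmatory activity judged by the NCI criteria.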

The subject of assay [2] is P388. In words: (§3) Antitumor activity against intraperitoneally implanted P388 lymphocytic leukemia (P388) system at dose 12.5 mg/kg. The class given is functional, Mus musculus. As to conditions: route intraperitoneal. An outline of the steps: as §2
Assay [3] concerns P388. In words: Antitumor activity against intraperitoneally implanted P388 lymphocytic leukemia (P388) system at dose 100 mg/kg. In kind it is functional, Mus musculus. As to conditions: route intraperitoneal. An outline of the steps:
as §2

In assay [4] the test system is P388. Briefly: (§4) Antitumor activity against intraperitoneally implanted P388 lymphocytic leukemia (P388) system at dose 25 mg/kg. The class given is functional, Mus musculus. As to conditions: route intraperitoneal. An outline of the steps: as §2
The subject of assay [5] is P388. In words: Antitumor activity against intraperitoneally implanted P388 lymphocytic leukemia (P388) system at dose 9.38 mg/kg. As to conditions: route intraperitoneal. The class given is functional, Mus musculus. An outline of the steps:
as §2

Assay [6] has as its system P388. Briefly: Antitumor activity against intraperitoneally implanted P388 lymphocytic leukemia (P388) system at dose 300 mg/kg. In kind it is functional, Mus musculus. The note with it: route intraperitoneal. An outline of the steps:
as §2

The subject of assay [7] is P388. Briefly: Antitumor activity against intraperitoneally implanted P388 lymphocytic leukemia (P388) system at dose 37.5 mg/kg. The class given is functional, Mus musculus. The note with it: route intraperitoneal. An outline of the steps:
as §2

Assay [8] relates to P388. Briefly: Antitumor activity against intraperitoneally implanted P388 lymphocytic leukemia (P388) system at dose 105 mg/kg. The class given is functional, Mus musculus. As to conditions: route intraperitoneal. An outline of the steps: as §2
Assay [9] has as its system P388. Briefly: Antitumor activity against intraperitoneally implanted P388 lymphocytic leukemia (P388) system at dose 18.75 mg/kg. In kind it is functional, Mus musculus. As to conditions: route intraperitoneal. An outline of the steps:
as §2

The subject of assay [10] is P388. Briefly: Antitumor activity against intraperitoneally implanted P388 lymphocytic leukemia (P388) system at dose 75 mg/kg. As to conditions: route intraperitoneal. The class given is functional, Mus musculus. An outline of the steps:
as §2

Assay [11] has as its system B16. Briefly: Antitumor activity against intraperitoneally implanted B16 melanoma tumor system at dose 32 mg/kg. The class given is functional, Mus musculus. The note with it: route intraperitoneal. An outline of the steps:
(§5)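 Murine-screen tumor implanted intraperitoneally and treated at the listed mg/kg doses under standard NCI protocols. Activity is read out as T/C, the treated-to-control ratio.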

Assay [12] deals with B16. Briefly: Antitumor activity against intraperitoneally implanted B16 melanoma tumor system at dose 4 mg/kg. The class given is functional, Mus musculus. As to conditions: route intraperitoneal. An outline of the steps: as §5
A short description of assay [13]: Antitumor activity against intracerebrally implanted ependymoblastoma (EM) tumor system at dose 2 mg/kg. In kind it is functional. An outline of the steps: (§6)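 Tumor implanted […] and treated at the listed mg/kg doses under standard NCI protocols. Activity is read out as T/C, the treated-to-control ratio.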
A short description of assay [14]: Antitumor activity against intraperitoneally implanted colon 26 (C26) […] system at dose 32 mg/kg. The note with it: route intraperitoneal. The class given is functional, Mus musculus. An outline of the steps: as §5
In assay [15] the test system is B16. In words: Antitumor activity against intraperitoneally implanted B16 melanoma tumor system at dose 2 mg/kg. The class given is functional, Mus musculus. As to conditions: route intraperitoneal. An outline of the steps: as §5
The subject of assay [16] is P388. In words: Antitumor activity against intracerebrally implanted lymphocytic leukemia (P388) system at dose 16 mg/kg. The class given is functional, Mus musculus.
Assay [17] has as its system P388. Briefly: Antitumor activity against intraperitoneally implanted P388 lymphocytic leukemia (P388) system at dose 8 mg/kg. As to conditions: route intraperitoneal. In kind it is functional, Mus musculus. An outline of the steps: as §5
For assay [18], the system named is P388. In words: Antitumor activity against intraperitoneally implanted P388 lymphocytic leukemia (P388) system at dose 4 mg/kg. The class given is functional, Mus musculus. As to conditions: route intraperitoneal. An outline of the steps:
as §5

The test system of assay [19] is P388. Briefly: Antitumor activity against intracerebrally implanted lymphocytic leukemia (P388) system at dose 8 mg/kg. The class given is functional, Mus musculus.
Assay [20] in a line: Antitumor activity against intracerebrally implanted ependymoblastoma (EM) tumor system at dose 4 mg/kg. In kind it is functional. An outline of the steps: as §6
Assay [21] can be described thus: Antitumor activity against intracerebrally implanted ependymoblastoma (EM) tumor system at dose 1 mg/kg. The class given is functional. An outline of the steps:
as §6

Assay [22] in a line: Antitumor activity against intraperitoneally implanted colon 26 (C26) […] system at dose 4 mg/kg. In kind it is functional, Mus musculus. As to conditions: route intraperitoneal. An outline of the steps: as §5
A short description of assay [23]: Antitumor activity against intracerebrally implanted ependymoblastoma (EM) tumor system at dose 0.25 mg/kg. In kind it is functional. An outline of the steps:
as §6

The nature of assay [24]: Antitumor activity against intraperitoneally implanted colon 26 (C26) […] system at dose 8 mg/kg. The class given is functional, Mus musculus. As to conditions: route intraperitoneal. An outline of the steps:
as §5

Assay [25] in a line: Antitumor activity against intraperitoneally implanted colon 26 (C26) […] system at dose 16 mg/kg. In kind it is functional, Mus musculus. The note with it: route intraperitoneal. An outline of the steps: as §5
Assay [26] concerns B16. In words: Antitumor activity against intraperitoneally implanted B16 melanoma tumor system at dose 8 mg/kg. The class given is functional, Mus musculus. As to conditions: route intraperitoneal. An outline of the steps:
as §5

Assay [27] can be described thus: Antitumor activity against intracerebrally implanted ependymoblastoma (EM) tumor system at dose 0.5 mg/kg. In kind it is functional. An outline of the steps: as §6
In assay [28] the test system is B16. In words: Antitumor activity against intraperitoneally implanted B16 melanoma tumor system at dose 16 mg/kg. The class given is functional, Mus musculus. The note with it: route intraperitoneal. An outline of the steps:
as §5

The subject of assay [29] is P388. In words: Antitumor activity against intraperitoneally implanted P388 lymphocytic leukemia (P388) system at dose 16 mg/kg. In kind it is functional, Mus musculus. As to conditions: route intraperitoneal. An outline of the steps:
as §5

Assay [30] relates to P388. The description is as §4. In kind it is functional, Mus musculus. As to conditions: route intraperitoneal. An outline of the steps: as §5
The source holds these as a separate data set.

Assay [31] has as its system P388. Briefly: Antitumor activity against intraperitoneally implanted P388 lymphocytic leukemia (P388) system at dose 3.13 mg/kg. In kind it is functional, Mus musculus. As to conditions: route intraperitoneal. An outline of the steps:
as §5

Assay [32] concerns P388. In words: Antitumor activity against intraperitoneally implanted P388 lymphocytic leukemia (P388) system at dose 6.25 mg/kg. The class given is functional, Mus musculus. As to conditions: route intraperitoneal. An outline of the steps:
as §5

Assay [33] concerns B16. In words: Antitumor activity against B16 melanoma tumor system at dose 6.25 mg/kg. In kind it is functional, Mus musculus. An outline of the steps:
(§7)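 B16 melanocarcinoma assay run at the listed mg/kg doses under standard NCI protocols. Activity is read out as T/C, the treated-to-control ratio.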

In assay [34] the test system is B16. Briefly: Antitumor activity against B16 melanoma tumor system at dose 1.56 mg/kg. In kind it is functional, Mus musculus. An outline of the steps: as §7
Assay [35] has as its system B16. In words: Antitumor activity against B16 melanoma tumor system at dose 12.5 mg/kg. The class given is functional, Mus musculus. An outline of the steps: as §7
Assay [36] concerns B16. In words: Antitumor activity against B16 melanoma tumor system at dose 25 mg/kg. The class given is functional, Mus musculus. An outline of the steps:
as §7

Assay [37] relates to B16. Briefly: Antitumor activity against B16 melanoma tumor system at dose 50 mg/kg. In kind it is functional, Mus musculus. An outline of the steps:
as §7

The test system of assay [38] is P388. The description is as §3. The class given is functional, Mus musculus. As to conditions: route intraperitoneal. An outline of the steps:
as §5
This is another data set of the same source.

Assay [39] deals with P388. The assay is described as §1. The note with it: route intraperitoneal. In kind it is functional, Mus musculus. An outline of the steps:
as §5
The source holds these as a separate data set.

In assay [40] the test system is B16. Briefly: Antitumor activity against B16 melanoma tumor system at dose 3.13 mg/kg. The class given is functional, Mus musculus. An outline of the steps: as §7

For `COc1ccc2c(c1O)-c1cccc3c1C(C2)N(CCOCCCl)CC3` (stereo not given), the T/C in the assay with P388 [1] was determined as 101; in the assay on P388 [2], 99; with P388 [3], 104; in the assay with P388 [4], 107.

Turning to `COc1ccc2c(c1O)-c1cccc3c1C(C2)N(CCOC(=O)NCCCl)CC3` (stereo not given), the T/C with P388 [5] is 101; in the assay with P388 [6] it was 105; in the assay with P388 [7], 97; in the assay with P388 [8], 99; in the assay on P388 [9] it was 99; with P388 [10] it was 99.

On to `COc1ccc2c(c1O)-c1cccc3c1C(C2)N(CCCl)CC3` (stereo not given), for which the T/C was found to be 103 in the assay with B16 [11]; 106 in the assay on B16 [12]; 99 in assay [13]; 124 in [14]; 100 in the assay with B16 [15]; 107 in the assay on P388 [16]. In addition, the T/C with P388 [17] came to 114; in the assay on P388 [18], 151; in the assay on P388 [19], 96; in [20], 104; in assay [21] it was 96; in [22], 107. In addition, the T/C was found to be 105 in assay [23]; 119 in assay [24]; 108 in assay [25]; 102 with B16 [26]; 100 in assay [27]; 106 in the assay on B16 [28]. This compound had a T/C in the assay with P388 [29] of 128.

In the case of `COc1ccc2c(c1OC(C)=O)-c1cc(OC(C)=O)cc3c1C(C2)N(C(=O)CN(CCCl)CCCl)CC3` (stereo not given), the T/C was determined as 185 with P388 [30]; 138 with P388 [31]; 150 in the assay on P388 [32]; 159 in the assay with B16 [33]; 120 with B16 [34]; 150 with B16 [35]. Further, the T/C was 150 with B16 [36]; 170 in the assay on B16 [37]; 170 with P388 [38]; 95 in the assay on P388 [39]; 120 in the assay on B16 [40].
